Screening data (PubChem BioAssay)
Many of the other results were omitted from the sample, so hits are more common in it than they were.
UPR XBP1 act: adaptive UPR (XBP1) activation. CHO-XBP1 luciferase reporter, IRE1-XBP1 UPR activation, luminescence; percent of tunicamycin response, DMSO as zero. activation, % at 20 µM. 330,000 tested, 0.33% active. AID 463104;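 active means versus positive control, 20 µM dose yields 30% or more activation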
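Material: CHO-XBP1 cells stably carrying IRE1-XBP1-driven luciferase reporter | Medium: F12 with 10% serum | Compound dosing: 20 µM single concentration, DMSO 1% | Incubation: Overnight seeding at 37 °C, 6 h compound treatment at 37 °C | Detection: Steady-Glo luminescence read | Read-out basis: % activation of reporter signal versus tunicamycin and DMSO controls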
TLR9-MyD88 block: blocks human TLR9 binding to MyD88; Q9NR96+Q99836; inhibition, % at 4.98 µM; CHO BLA complementation TLR9-MyD88, CCF4 FRET ratio; AID 504734; 340,000 tested, 0.21% active;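 active means inhibition above the mean over all tested compounds plus 3 SD, cut at about 21% in these data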
Target sequence (Q99836 whole entry, looked up): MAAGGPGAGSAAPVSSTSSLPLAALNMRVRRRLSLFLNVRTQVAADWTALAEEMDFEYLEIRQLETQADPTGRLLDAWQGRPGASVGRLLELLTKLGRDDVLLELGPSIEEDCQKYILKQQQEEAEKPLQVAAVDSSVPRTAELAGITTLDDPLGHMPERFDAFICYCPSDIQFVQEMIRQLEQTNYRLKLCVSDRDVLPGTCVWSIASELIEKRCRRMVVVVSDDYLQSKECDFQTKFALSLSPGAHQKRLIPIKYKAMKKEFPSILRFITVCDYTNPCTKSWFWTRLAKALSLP
Target sequence (Q9NR96 whole entry, looked up): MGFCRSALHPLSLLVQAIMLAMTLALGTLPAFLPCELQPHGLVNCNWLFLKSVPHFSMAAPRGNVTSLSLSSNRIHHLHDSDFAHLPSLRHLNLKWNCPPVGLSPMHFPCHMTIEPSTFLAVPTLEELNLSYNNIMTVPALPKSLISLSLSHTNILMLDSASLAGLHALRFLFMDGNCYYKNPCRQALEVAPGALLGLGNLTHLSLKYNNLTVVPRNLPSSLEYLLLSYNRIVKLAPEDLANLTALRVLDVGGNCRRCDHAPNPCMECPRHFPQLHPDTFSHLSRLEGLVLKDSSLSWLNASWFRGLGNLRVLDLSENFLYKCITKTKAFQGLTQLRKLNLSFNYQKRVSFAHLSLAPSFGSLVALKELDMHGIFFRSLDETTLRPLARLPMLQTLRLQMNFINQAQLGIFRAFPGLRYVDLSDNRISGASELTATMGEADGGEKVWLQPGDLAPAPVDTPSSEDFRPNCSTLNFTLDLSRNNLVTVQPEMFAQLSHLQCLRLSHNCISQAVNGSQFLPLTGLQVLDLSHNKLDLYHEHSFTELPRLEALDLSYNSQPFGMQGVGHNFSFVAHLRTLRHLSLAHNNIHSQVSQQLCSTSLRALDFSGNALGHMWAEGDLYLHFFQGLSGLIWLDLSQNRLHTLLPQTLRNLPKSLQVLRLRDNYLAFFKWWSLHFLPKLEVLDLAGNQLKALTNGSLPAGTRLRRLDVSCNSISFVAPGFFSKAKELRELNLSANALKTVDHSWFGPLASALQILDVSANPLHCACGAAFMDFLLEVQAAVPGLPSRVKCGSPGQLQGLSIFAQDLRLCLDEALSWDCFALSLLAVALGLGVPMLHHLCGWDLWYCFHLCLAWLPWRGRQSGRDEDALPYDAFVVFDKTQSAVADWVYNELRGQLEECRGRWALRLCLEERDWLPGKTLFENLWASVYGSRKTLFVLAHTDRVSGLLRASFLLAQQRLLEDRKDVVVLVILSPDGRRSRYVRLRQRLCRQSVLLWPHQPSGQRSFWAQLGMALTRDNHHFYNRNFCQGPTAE
NOD2 RIPK2 PPI: NOD2-RIPK2 protein interaction inhibition; O43353; CHO BLA complementation NOD2-RIPK2, CCF4 ratio; inhibition, % at 4.98 µM; 360,000 tested, 0.38% active; in the data active means inhibition above about 21%
CHOP inhibitor: blocks CHOP induction under ER stress. CHO-K1 CHOP-promoter luciferase, tunicamycin-induced, 15-18 h. inhibition, % at 10 µM. 220,000 tested, 3.8% active. AID 2732;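 active means compounds that reduced the stress-induced luciferase reporter signal by more than about 70% of percent inhibition, limit read from the data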
CHOP UPR activ: apoptotic UPR (CHOP) activation; 330,000 tested, 0.34% active; CHO-CHOP luciferase reporter, luminescence; percent of tunicamycin response over DMSO baseline; activation, % at 10 µM; AID 449763;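 active means at 10 µM dose, activation of 40% or more, normalized to positive control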
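Test system: CHO CHOP reporter cells. Input: 500 CHO-CHOP cells per well. Medium: F12 with 10% FBS. Technique: luciferase luminescence. Measure: percent activation relative to tunicamycin control. Dosing: 10 µM compound, 0.5% DMSO. Timing: 16-18 h cell attachment, then 6 h compound exposure, 37 °C.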
TLR4 MyD88 comp: blocks binding of human TLR4 to MyD88. AID 861. O00206+Q99836. HeLa CL3-4 TLR4/MyD88 BLA complementation, FRET ratio. inhibition, % at 8.4 µM. 200,000 tested, 0.18% active; in the data active means inhibition above about 25%
Each line names hits and unclear results; the compound was inactive in the other large screens.

CC(C)(C)n1nnnc1C(c1ccc(C(F)(F)F)cc1)N(Cc1ccc(F)cc1)Cc1ccco1 (stereo not drawn)	CHOP inhibitor 82
O=C(NNC(=O)c1ccc(-c2ccccc2)cc1)Nc1ccc(F)cc1F	none (no result: CHOP inhibitor, TLR4 MyD88 comp)
O=C(Nc1cc2c(cc1[N+](=O)[O-])OCCO2)c1cccnc1	none (no result: TLR9-MyD88 block, CHOP inhibitor, TLR4 MyD88 comp)
CCCCn1nnnc1C(c1cccs1)N1CCN(C/C=C/c2ccccc2)CC1 (stereo not drawn)	none (no result: UPR XBP1 act, TLR9-MyD88 block, CHOP inhibitor, CHOP UPR activ, TLR4 MyD88 comp)
O=c1[nH]c(Cn2nnc(-c3ccccc3)n2)nc2scc(-c3ccccc3)c12	CHOP inhibitor 89
COC(=O)c1sccc1NC(=O)C1CC2CCC1C2 (stereo not drawn)	CHOP inhibitor 94
O=C(Nc1ccc(F)cc1)c1nc[nH]c1C(=O)Nc1ccccc1[N+](=O)[O-]	CHOP inhibitor 87 (no result: UPR XBP1 act, CHOP UPR activ)
Cc1noc(C(=O)NCc2ccccc2)c1Cl	none
CC(C)(C)c1ccc(C2C(C#N)=C(N)Oc3n[nH]c(-c4cccnc4)c32)cc1 (stereo not drawn)	CHOP inhibitor 76.1 (no result: TLR4 MyD88 comp)
CC(=O)Nc1cc([N+](=O)[O-])ccc1N1CCOCC1	none
COC(=O)c1ccc(CNC(=O)C2CCC(=O)N(CCc3ccccn3)C2)cc1 (stereo not drawn)	none (no result: UPR XBP1 act, CHOP inhibitor, CHOP UPR activ, TLR4 MyD88 comp)
Cc1nc2ccc(Br)cn2c(=O)c1Cl	none
CCCCCCCCCCS(=O)(=O)N/N=C/c1ccccc1OC	CHOP inhibitor 82
CC(C)C(=O)N=c1sc2cc(F)cc(F)c2n1C	CHOP inhibitor 85
CC1(C)NC(=O)N(CC(=O)OCC(=O)Nc2cc(S(=O)(=O)N3CCCCC3)ccc2Cl)C1=O	CHOP inhibitor 79
O=[N+]([O-])c1ccc(O)c(/C=N\N=C2c3ccccc3-c3ccccc32)c1	CHOP inhibitor 79
CCc1nnc(NC(=O)CSc2nc3cccnc3n2Cc2ccccc2)s1	none
CCCCn1c(NC(=O)CC)c(C#N)c2nc3ccccc3nc21	CHOP inhibitor 94
COc1ccc(/C(C)=N/OC/C(O)=C(\C#N)c2nc3ccccc3[nH]2)cc1OC	none
CCOC(=O)Cn1nc(-c2ccccc2)c2cnc3ccc(C)cc3c21	CHOP inhibitor 73
C/C=C\C=C/C(=O)Nc1cccc(C2=NOC3(C2)C[C@H](C(N)=O)N(C(=O)Cc2ccc([N+](=O)[O-])cc2)C3)c1 (stereo partly drawn)	none (no result: TLR4 MyD88 comp)
Cc1cc(Nc2ccccc2)nc(NCc2ccccc2)n1	none
Cc1nc2ncnn2c(N2CCN(c3cccc(C(F)(F)F)c3)CC2)c1C	CHOP inhibitor 73
COCCn1c(=NC(=O)c2cc(Cl)sc2Cl)sc2cc(S(N)(=O)=O)ccc21	CHOP inhibitor 81.4
CCOc1ccc(-n2c(N)c(C(=O)NCc3ccco3)c3nc4ccccc4nc32)cc1	none
CCN(CC)C(=O)[C@H]1C[C@H](CC(=O)NCC23CC4CC(CC(C4)C2)C3)C(=O)N2CCc3c([nH]c4ccc(Cl)cc34)[C@]12C	none (no result: CHOP inhibitor, TLR4 MyD88 comp)
C=CCn1c(-c2ccc(S(=O)(=O)N3CCOCC3)cc2)csc1=Nc1ccccc1	CHOP inhibitor 71.6
CC(C(=O)NC1=NCCS1)N1C(=O)C2CC=CCC2C1=O (stereo not drawn)	CHOP inhibitor 83
Cc1cc(C)c(C(O)c2ncc(-c3cccc(F)c3)[nH]2)c(C)c1 (stereo not drawn)	none (no result: UPR XBP1 act, TLR9-MyD88 block, CHOP inhibitor, CHOP UPR activ, TLR4 MyD88 comp)
COc1ccc(NC(=O)Nc2ccccc2OC)cc1	none
CC(Oc1ccc(Cl)cc1)C(=O)Nc1ccccc1C(=O)N1CCOCC1 (stereo not drawn)	none (no result: CHOP inhibitor, TLR4 MyD88 comp)
O=C1C=C(Nc2ccccc2)c2ccccc2C1=O	none
Nc1nc(Cl)nc2c1ncn2[C@@H]1O[C@H](COP(=O)(O)OP(=O)(O)OP(=O)(O)O)[C@H](O)C1O (stereo partly drawn)	none (no result: UPR XBP1 act, TLR9-MyD88 block, NOD2 RIPK2 PPI, CHOP UPR activ, TLR4 MyD88 comp)
N#CC1=C(N)OC2=C(CCc3ccccc32)C1c1ccccc1 (stereo not drawn)	CHOP inhibitor 100
Cc1ccc(Nc2c(-c3ccccn3)nc3cc(C)ccn23)cc1	CHOP inhibitor 76
CC(C)Oc1cccc(C(=O)NC(=S)Nc2ccccc2)c1	none
COc1ccc(NC(=O)c2ccc(NC(=O)CSc3nc(N)cc(=O)[nH]3)cc2)cc1	none (no result: CHOP inhibitor, TLR4 MyD88 comp)
CC(C)Nc1nc(Oc2cccc(Cl)c2Cl)cc(C(F)(F)F)n1	CHOP inhibitor 75
CCOc1ccccc1NC(=O)Cn1nnc(-c2ccc(OCC)c(OCC)c2)n1	CHOP inhibitor 87
NC(COCc1ccccc1)c1csc(Nc2ccc(C(=O)c3ccccc3)cc2)n1 (stereo not drawn)	none (no result: UPR XBP1 act, TLR9-MyD88 block, CHOP inhibitor, CHOP UPR activ, TLR4 MyD88 comp)
COc1cccc(Oc2cn[nH]c2-c2ccc(OC)cc2O)c1	CHOP inhibitor 84
COc1ccc(/C=C/C(=O)c2ccccc2)cc1COc1ccc(F)cc1	none
COc1cc(/C=C2\SC(=O)N(CC(=O)Nc3ccccc3F)C2=O)cc(Cl)c1O	none (no result: CHOP inhibitor, TLR4 MyD88 comp)
CCOc1cc(/C=C2\SC(=O)N(CC(=O)Nc3ccccc3F)C2=O)cc([N+](=O)[O-])c1O	CHOP inhibitor 93
Cc1nn(-c2ccc(C(=O)Nc3nnc(C4CC4)s3)cc2)c(C)c1Cl	CHOP inhibitor 73
O=C(CCS(=O)(=O)c1cccc2nonc12)N1CC(=O)N(CCc2ccccc2)C(=O)C1	CHOP inhibitor 73
CCOc1cc(CN2CCN(c3ncccn3)CC2)ccc1OC	none (no result: CHOP inhibitor, TLR4 MyD88 comp)
CCC(=O)N1CCc2cc(S(=O)(=O)CCC(=O)N3CCN(c4ccc(F)cc4)CC3)ccc21	none (no result: CHOP inhibitor, TLR4 MyD88 comp)
O=C(CCCN=C1NS(=O)(=O)c2ccccc21)OCC(=O)c1ccc(F)cc1	none (no result: CHOP inhibitor, TLR4 MyD88 comp)
CCOc1ccc(C(C)=O)cc1CSC(=N)N	none
CCOc1cccc(CNc2ccc(O)cc2)c1OCc1ccccc1Cl	none
COc1ccc(-c2nc(N)nc(C)c2Oc2ccccc2Br)c(O)c1	CHOP inhibitor 95
O=C(COc1ccccc1)Nc1cccc2nsnc12	CHOP inhibitor 76.4
CCOc1ccc(-c2nnc(N3CCCCC3)c3ccccc23)cc1	CHOP inhibitor 79
NCCCCCc1nnc(SCC(N)=O)o1	none
COCCN(CCOC)S(=O)(=O)c1ccc(C(=O)Nc2sc3c(c2C(N)=O)CCCCC3)cc1	CHOP inhibitor 82
